Test results taken from ChEMBL document CHEMBL4825663 (J Med Chem, 2021).

Columns and labels:
[1] = Drug distribution in BALB/c mouse kidney at 20 mg/kg, po measured upto 24 hrs in presence of 10 mg/kg encequidar by LC-MS/MS analysis; format: ADME, organism-based; conditions: in vivo
NCI-H460 = assay: Antitumor activity against human NCI-H460 cells xenografted in athymic nude mouse assessed as median tumor growth delay at 30 mg/kg, po administered every other day for 4 doses in presence of 12 mg/kg encequidar and monitored for 48 days; format: functional; conditions: time 48 day
In short: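 Female athymic NCr-nu mice carried subcutaneous NCI-H460 xenografts. […] Tumor weights and body weights were followed for 48 days after implantation. Read-out was median tumor growth delay.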

[2] = Drug distribution in BALB/c mouse intestine at 20 mg/kg, po measured upto 24 hrs in presence of 10 mg/kg encequidar by LC-MS/MS analysis; format: ADME, organism-based; conditions: in vivo
[3] = Drug absorption in fed Sprague-Dawley rat at 20 mg/kg, po measured upto 24 hrs in presence of 10 mg/kg encequidar by LC-MS/MS analysis; format: ADME, organism-based; conditions: in vivo
[4] = Drug distribution in Sprague-Dawley rat liver at 20 mg/kg, po measured upto 168 hrs in presence of 10 mg/kg encequidar by LC-MS/MS analysis; format: ADME, organism-based; conditions: in vivo
[5] = Toxicity in athymic nude mouse xenografted with human NCI-H460 cells assessed as mortality at 30 to 50 mg/kg, po administered every other day for 4 doses in presence of 12 to 20 mg/kg encequidar and monitored for 48 days; format: organism-based; conditions: in vivo, 1152 h, dose 30-50 mg/kg, time 48 day
[6] = Drug excretion in dog bile at 6 mg/kg, po in presence of 3 mg/kg encequidar; format: ADME, organism-based, Canis lupus familiaris; conditions: in vivo
[7] = Ratio of drug concentration in BALB/c mouse spleen to plasma at 20 mg/kg, po measured upto 24 hrs in presence of 10 mg/kg encequidar by LC-MS/MS analysis; format: ADME, organism-based
[8] = Toxicity in Sprague-Dawley rat assessed as histiocytosis in lymph nodes at 10 to 50 mg/kg, po and measured after 4 to 13 weeks; format: organism-based, Lymph node; conditions: in vivo, dose lower 10 mg/kg, time lower 4 weeks, dose upper 50 mg/kg, time upper 13 weeks
[9] = Apparent permeability from apical to basolateral side in MDCK-II cells after 120 mins by LC-MS/MS analysis; format: ADME, cell-based, Canis lupus familiaris; conditions: dog
[10] = biological target: T1, Multidrug and toxin extrusion protein 2 (Homo sapiens, UniProt Q86VL8); assay: Inhibition of human MATE2K assessed as reduction in intracellular probe substrate accumulation upto 100 uM by microplate scintillation counter analysis relative to control; format: cell-based
T1 sequence (Q86VL8 whole entry): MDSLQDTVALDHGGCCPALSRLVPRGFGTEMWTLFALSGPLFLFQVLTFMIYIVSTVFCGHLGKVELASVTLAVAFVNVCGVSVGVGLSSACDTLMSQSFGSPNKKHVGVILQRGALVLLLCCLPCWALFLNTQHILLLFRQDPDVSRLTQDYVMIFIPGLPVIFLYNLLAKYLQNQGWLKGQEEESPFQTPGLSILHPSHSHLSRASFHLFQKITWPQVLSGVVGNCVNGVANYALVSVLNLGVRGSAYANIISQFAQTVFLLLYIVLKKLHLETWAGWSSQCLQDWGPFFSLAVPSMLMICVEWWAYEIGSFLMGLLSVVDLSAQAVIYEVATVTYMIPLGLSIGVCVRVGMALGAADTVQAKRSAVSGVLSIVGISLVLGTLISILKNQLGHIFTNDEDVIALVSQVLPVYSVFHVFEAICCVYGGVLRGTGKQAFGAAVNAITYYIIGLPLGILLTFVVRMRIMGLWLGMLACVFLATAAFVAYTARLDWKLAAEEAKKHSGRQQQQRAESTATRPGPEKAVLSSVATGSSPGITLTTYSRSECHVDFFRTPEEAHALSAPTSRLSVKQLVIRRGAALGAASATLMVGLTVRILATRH
In short: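 Cellular uptake-inhibition assays used Chinese hamster ovary, HEK293 or MDCKII cells stably expressing the respective human SLC transporter, run alongside the corresponding control cells. Inhibitor was tested at concentrations up to 100 μM.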

[11] = Drug distribution in Beagle dog bile; format: ADME, tissue-based, Canis lupus familiaris; conditions: in vivo
Cytochrome P450 3A4 = Cytochrome P450 3A4 (Homo sapiens, UniProt P08684); assay: Drug metabolism assessed as human CYP3A4-mediated metabolism; format: ADME; conditions: recombinant enzyme
[12] = biological target: ATP-dependent translocase ABCB1 (Homo sapiens, UniProt P08183); assay: Inhibition of paclitaxel stimulated- P-gp ATPase activity (unknown origin)
[13] = Cmax in human upto 360 mg, po administered as repeated dose for 5 consecutive days; format: ADME, organism-based; parameters: route oral, dose <=360; conditions: in vivo
[14] = Drug distribution in Beagle dog liver; format: ADME, tissue-based, Canis lupus familiaris; conditions: in vivo
Cytochrome P450 1A2 = biological target: T2, Cytochrome P450 1A2 (Homo sapiens, UniProt P05177); assay: Drug metabolism assessed as human CYP1A2-mediated metabolism; format: ADME; conditions: recombinant enzyme
T2 sequence (P05177 whole entry): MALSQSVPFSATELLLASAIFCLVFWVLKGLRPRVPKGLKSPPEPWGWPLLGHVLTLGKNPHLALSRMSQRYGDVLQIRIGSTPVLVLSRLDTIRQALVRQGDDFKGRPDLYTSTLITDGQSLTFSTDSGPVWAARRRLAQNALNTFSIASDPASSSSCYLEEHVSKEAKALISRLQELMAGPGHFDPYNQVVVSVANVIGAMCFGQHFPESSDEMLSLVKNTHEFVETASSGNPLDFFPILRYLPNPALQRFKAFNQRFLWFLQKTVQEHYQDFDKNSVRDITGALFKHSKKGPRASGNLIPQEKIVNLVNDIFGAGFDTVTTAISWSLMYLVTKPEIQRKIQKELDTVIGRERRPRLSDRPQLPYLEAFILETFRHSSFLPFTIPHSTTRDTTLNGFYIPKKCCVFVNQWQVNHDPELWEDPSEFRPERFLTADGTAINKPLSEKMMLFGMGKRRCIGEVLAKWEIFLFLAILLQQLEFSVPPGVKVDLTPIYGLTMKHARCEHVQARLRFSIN

[15] = Tmax in Sprague-Dawley rat at 10 mg/kg, po measured upto 48 hrs by LC-MS/MS analysis; conditions: in vivo

ATP-dependent translocase ABCB1, sequence (P08183 whole entry): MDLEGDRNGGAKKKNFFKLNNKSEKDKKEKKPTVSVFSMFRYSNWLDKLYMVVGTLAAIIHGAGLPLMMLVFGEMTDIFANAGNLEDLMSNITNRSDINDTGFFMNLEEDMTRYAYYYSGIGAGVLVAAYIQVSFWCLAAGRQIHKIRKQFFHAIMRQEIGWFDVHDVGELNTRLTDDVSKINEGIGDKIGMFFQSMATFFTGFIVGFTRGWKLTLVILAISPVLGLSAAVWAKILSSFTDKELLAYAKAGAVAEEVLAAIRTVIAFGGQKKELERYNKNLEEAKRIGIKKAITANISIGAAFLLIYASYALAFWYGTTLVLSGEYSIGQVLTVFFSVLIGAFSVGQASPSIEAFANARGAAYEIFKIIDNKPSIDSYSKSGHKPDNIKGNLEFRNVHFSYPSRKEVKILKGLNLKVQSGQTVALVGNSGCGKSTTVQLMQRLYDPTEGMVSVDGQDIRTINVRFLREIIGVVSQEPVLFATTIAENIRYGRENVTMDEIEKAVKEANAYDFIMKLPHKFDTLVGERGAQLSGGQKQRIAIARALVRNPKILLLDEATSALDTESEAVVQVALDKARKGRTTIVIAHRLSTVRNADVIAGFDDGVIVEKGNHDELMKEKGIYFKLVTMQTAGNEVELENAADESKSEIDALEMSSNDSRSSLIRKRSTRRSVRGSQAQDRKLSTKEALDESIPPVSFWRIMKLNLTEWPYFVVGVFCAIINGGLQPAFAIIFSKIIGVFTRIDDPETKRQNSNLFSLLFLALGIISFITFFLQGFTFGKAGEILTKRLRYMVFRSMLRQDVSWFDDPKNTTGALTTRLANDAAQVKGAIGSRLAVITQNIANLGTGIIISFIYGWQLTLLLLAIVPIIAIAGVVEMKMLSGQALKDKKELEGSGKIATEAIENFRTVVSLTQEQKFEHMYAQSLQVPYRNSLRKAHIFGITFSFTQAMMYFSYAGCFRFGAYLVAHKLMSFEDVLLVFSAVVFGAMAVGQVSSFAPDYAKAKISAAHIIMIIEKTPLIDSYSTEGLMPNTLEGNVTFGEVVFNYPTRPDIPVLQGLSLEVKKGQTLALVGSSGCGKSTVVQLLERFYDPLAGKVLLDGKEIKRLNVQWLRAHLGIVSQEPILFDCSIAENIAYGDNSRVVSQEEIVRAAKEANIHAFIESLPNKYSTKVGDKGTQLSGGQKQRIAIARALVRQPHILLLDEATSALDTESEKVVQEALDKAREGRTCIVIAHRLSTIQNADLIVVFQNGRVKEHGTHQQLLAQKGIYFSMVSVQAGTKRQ
Cytochrome P450 3A4, sequence (P08684 whole entry): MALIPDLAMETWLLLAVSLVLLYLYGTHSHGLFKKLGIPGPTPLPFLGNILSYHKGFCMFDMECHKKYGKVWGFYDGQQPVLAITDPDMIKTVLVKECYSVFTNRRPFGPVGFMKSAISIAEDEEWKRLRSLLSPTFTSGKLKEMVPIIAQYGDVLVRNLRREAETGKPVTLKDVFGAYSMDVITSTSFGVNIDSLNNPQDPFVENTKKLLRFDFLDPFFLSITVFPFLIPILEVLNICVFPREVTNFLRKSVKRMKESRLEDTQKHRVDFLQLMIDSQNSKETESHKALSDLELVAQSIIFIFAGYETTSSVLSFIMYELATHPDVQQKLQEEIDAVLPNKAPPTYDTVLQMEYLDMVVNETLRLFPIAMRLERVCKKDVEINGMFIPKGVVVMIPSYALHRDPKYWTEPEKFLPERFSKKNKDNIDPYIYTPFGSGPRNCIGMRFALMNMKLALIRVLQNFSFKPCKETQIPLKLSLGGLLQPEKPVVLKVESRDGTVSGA

| Structure (SMILES) | Drug uptake [1] | Time (NCI-H460) [days] | Drug uptake [2] | Drug absorption [3] | Drug uptake [4] | Activity [5] | Drug excretion [6] | Kp at 24 h [7] | Activity [8] | Papp A→B at 2 h [9] [nm/s] | inhibition (INH) [10] [%] | Drug uptake [11] | Drug metabolism (Cytochrome P450 3A4) | IC50 [12] [nM] | Cmax [13] [µg/mL] | Drug uptake [14] | Drug metabolism (Cytochrome P450 1A2) | Tmax [15] [h] |
| --- | --- | --- | --- | --- | --- | --- | --- | --- | --- | --- | --- | --- | --- | --- | --- | --- | --- | --- |
| CC(=O)O[C@H]1C(=O)[C@@]2(C)[C@H]([C@H](OC(=O)c3ccccc3)[C@]3(O)C[C@H](OC(=O)[C@H](O)[C@@H](NC(=O)c4ccccc4)c4ccccc4)C(C)=C1C3(C)C)[C@]1(OC(C)=O)CO[C@@H]1C[C@@H]2O [PACLITAXEL] | Active | 9.9 | Active | Not Active | Active | Non-Toxic | Metabolite_Detected | > 1 | – | – | – | – | – | – | – | – | – | – |
| COc1cc2c(cc1OC)CN(CCc1ccc(-n3nnc(-c4cc(OC)c(OC)cc4NC(=O)c4cc(=O)c5ccccc5o4)n3)cc1)CC2 | – | – | – | – | – | – | – | – | Toxic | 0.02 | < 50 | Active | Metabolite_Detected | 0.6 | 0.0225 | Active | Metabolite_Notdetected | 8 |
